The target of assay [1] is T1, rSULT1A1 (Rattus norvegicus, UniProt P17988). To be noted: cited from earlier work; for inhibitor status with rSULT1A1: standard assay conditions, reduced rSULT1A1; for IC50: rSULT1A1 with all cysteines in the thiol form, 2-naphthol as the substrate.
Assay [2] concerns the target T1, rSULT1A1. Nature of the assay: Kd of OHPCBs with rSULT1A1 by displacement of ANS. In kind it is binding. In a few lines: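 Recombinant rat enzyme (E. coli-expressed, PAP-agarose purified), DTT removed by gel filtration, pretreated with 1 mM GSH or GSSG for 1 h at 25 °C under argon. Enzyme at 0.34 µM in 0.25 M potassium phosphate pH 7.0, held 2 min at 37 °C under argon. ANS added (10 µM final), then titrated with test compound in ethanol. Fluorescence ex 380/em 465 nm. Duplicates; one-site fit corrected for non-specific ANS binding.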

Assay [3] addresses rSULT1A1-PAP complex (Rattus norvegicus, UniProt P17988). The assay can be described thus: Kd of OHPCBs with the rSULT1A1-PAP complex by displacement of ANS. In kind it is binding. In a few lines: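 DTT-free recombinant rat enzyme pretreated with 1 mM GSH or GSSG for 1 h at 25 °C under argon. Enzyme at 0.34 µM in 0.25 M potassium phosphate pH 7.0, held 2 min at 37 °C under argon. ANS added (10 µM final), then 0.27 mM PAP to form the complex, then titrated with test compound in ethanol. Read at ex 380/em 465 nm. Duplicates; one-site fit corrected for non-specific ANS binding.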

For assay [4], the target named is T1, rSULT1A1. The assay can be described thus: Sulfation of OHPCBs catalyzed by rSULT1A1. To be noted: standard assay conditions (reduced enzyme). In kind it is biochemical. In a few lines: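 Rat SULT1A1 expressed in E. coli BL21(DE3) from pET-3c and purified on PAP-agarose affinity column. Reaction at 37 °C: 0.25 M potassium phosphate pH 7.0, 200 µM PAPS, 7.5 mM 2-mercaptoethanol, 10 µM test compound added in acetone (3.3% v/v final). Started with 0.75 µg enzyme, stopped with methanol after 6 min. Sulfation rate from HPLC of substrate-dependent PAP formation.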

Assay [5] deals with T1, rSULT1A1. To be noted: GSSG-pretreated enzyme; cited from earlier work.
Assay [6] deals with T1, rSULT1A1. Nature of the assay: Binding of TNP-AMP and PAP to rSULT1A1. In a few lines:
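Recombinant rat enzyme (expressed in E. coli BL21(DE3), purified on PAP-agarose) at 0.34 µM in potassium phosphate pH 7.0, 37 °C, in a quartz cuvette. Titrated with TNP-AMP and the fluorescence increase recorded (ex 435/em 545 nm). PAP titration then displaced TNP-AMP, and the fluorescence decrease was recorded. Kd from a single-site binding fit corrected for non-specific binding.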

[7] abbreviates: read-out: Kd values for OHPCBs with rSULT1A1, Without PAP, GSH, enzyme pretreated with 1 mM GSH, pH 7.0, 37 °C.
The mark [8] stands for this setting: read-out: Kd values for OHPCBs with rSULT1A1, Without PAP, GSSG, enzyme pretreated with 1 mM GSSG, pH 7.0, 37 °C.
Where [9] appears, read: read-out: Kd values for OHPCBs with rSULT1A1, With 0.27 mM PAP, GSH, enzyme pretreated with 1 mM GSH, pH 7.0, 37 °C.
Setting [10] is: read-out: Kd values for OHPCBs with rSULT1A1, With 0.27 mM PAP, GSSG, enzyme pretreated with 1 mM GSSG, pH 7.0, 37 °C.

Entries after “also recorded” stand apart in the source; their conditions may differ. Where two headings read alike, the source gives them in different places.

T1 sequence (P17988 whole entry): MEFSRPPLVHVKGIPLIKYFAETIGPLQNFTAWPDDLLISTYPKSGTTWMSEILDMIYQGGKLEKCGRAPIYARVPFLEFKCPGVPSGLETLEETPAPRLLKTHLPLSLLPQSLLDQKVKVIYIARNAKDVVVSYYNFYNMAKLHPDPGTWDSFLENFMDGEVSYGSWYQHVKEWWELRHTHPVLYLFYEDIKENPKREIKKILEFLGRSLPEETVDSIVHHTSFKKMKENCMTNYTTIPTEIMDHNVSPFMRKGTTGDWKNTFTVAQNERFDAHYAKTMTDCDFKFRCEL
Sequence of rSULT1A1-PAP complex (P17988 whole entry, one chain of several): as the sequence (P17988 whole entry) above

As to `Oc1ccc(-c2ccc(Cl)cc2Cl)cc1Cl` [4’-OH PCB 25], the “inhibitor status with rSULT1A1” value in assay [1] is recorded as “the weakest inhibitor”.
As usually defined, the Kd is the free concentration of one partner at which half of the binding sites on the other are occupied at equilibrium, for simple one-to-one binding. With `Oc1ccc(Cl)cc1-c1ccc(Cl)c(Cl)c1` [6’-OH PCB 35], the Kd in assay [2] (setting [7]) turned out to be 65 ± 32 µM; in assay [2] (setting [8]), 117 ± 36 µM; in assay [3] (setting [9]), 3.7 ± 0.01 µM; in assay [3] (setting [10]), 3.6 ± 1.3 µM. Moreover, in assay [4], the “substrate status with rSULT1A1” value is “substrates for rSULT1A1”.
The like results for `Oc1ccc(-c2cc(Cl)ccc2Cl)cc1` [4’-OH PCB 9] were, in that order, 12 ± 4 µM, 7.1 ± 1.3 µM, 3.1 ± 1.5 µM, 3.3 ± 0.1 µM and “substrates for rSULT1A1”.
In general, IC50 refers to the concentration at which inhibition is half-maximal. As to `Oc1c(Cl)cc(-c2ccc(Cl)cc2Cl)cc1Cl` [4’-OH PCB 68], the Kd amounted to 0.67 ± 0.1 µM in assay [2] (setting [7]), 0.53 ± 0.1 µM in assay [2] (setting [8]), 0.47 ± 0.02 µM in assay [3] (setting [9]) and 0.4 ± 0.04 µM in assay [3] (setting [10]). Moreover, the IC50 in assay [1] is 0.85 µM. In assay [1], the “inhibitor status with rSULT1A1” value is given as “inhibitors of the enzyme”. In assay [5], the “substrate status with GSSG-pretreated (oxidized) rSULT1A1” value (from here on “substrate status with GSSG-pretreated”) was “non-substrates for GSSG-pretreated enzyme”.
Consider `Oc1ccc(-c2ccc(Cl)c(Cl)c2)cc1Cl` [4’-OH PCB 35], for which the Kd came to 3.6 ± 0.9 µM in assay [2] (setting [7]), 1.6 ± 0.4 µM in assay [2] (setting [8]), 1.6 ± 0.1 µM in assay [3] (setting [9]) and 1.7 ± 0.1 µM in assay [3] (setting [10]). Moreover, the “substrate status with rSULT1A1” value in assay [4] is reported as “substrates for rSULT1A1; also recorded: the weakest substrate”.
Regarding `Oc1ccc(-c2cc(Cl)cc(Cl)c2)cc1Cl` [4’-OH PCB 36], the “inhibitor status with rSULT1A1” value in assay [1] is given as “relatively weak inhibitors”. Also, in assay [5], the “substrate status with GSSG-pretreated” value is listed as “substrates for oxidized rSULT1A1”.
On to `Oc1ccc(-c2ccc(Cl)c(Cl)c2)cc1` [4’-OH PCB 12], for which the Kd stood at 4 ± 0.8 µM in assay [2] (setting [7]), 2.5 ± 0.7 µM in assay [2] (setting [8]), 3.1 ± 0.01 µM in assay [3] (setting [9]) and 4.6 ± 1.2 µM in assay [3] (setting [10]). The “substrate status with rSULT1A1” value in assay [4] is listed as “substrates for rSULT1A1”.
As to “2'-(or-3')-O-(trinitrophenyl)adenosine 5'-monophosphate [TNP-AMP]”, in assay [6] (read-out: Kd of TNP-AMP binding to rSULT1A1, 0.34 µM rSULT1A1, potassium phosphate buffer pH 7.0, 37°C, fluorescence at 545 nm), the Kd stood at 6.5 µM.
As to `Oc1c(Cl)cc(-c2ccccc2)cc1Cl` [4-OH PCB 14], the equilibrium dissociation constant (Kd) in assay [2] (setting [7]) was 0.26 ± 0.03 µM; in assay [2] (setting [8]) it was 0.22 ± 0.02 µM; in assay [3] (setting [9]), 0.4 ± 0.05 µM; in assay [3] (setting [10]), 0.29 ± 0.04 µM. Moreover, the IC50 in assay [1] was 0.27 µM. For the same molecule, the “substrate status with GSSG-pretreated” value in assay [5] is given as “converted from inhibitors to substrates”.
The molecule `Nc1ncnc2c1ncn2[C@@H]1O[C@H](COP(=O)(O)O)[C@@H](OP(=O)(O)O)[C@H]1O` [PAP, Adenosine 3’,5’-diphosphate] gave a Kd in assay [6] (Kd of PAP displacing TNP-AMP bound to rSULT1A1, 0.34 µM rSULT1A1, pH 7.0, 37°C, Figure 4B) of 2.6 µM.
As to `Oc1ccc(-c2ccccc2Cl)cc1Cl` [4’-OH PCB 6], the dissociation constant (Kd) in assay [2] (setting [7]) is 0.66 ± 0.2 µM; in assay [2] (setting [8]) it was 0.5 ± 0.1 µM; in assay [3] (setting [9]), 0.88 ± 0.03 µM; in assay [3] (setting [10]) it was 0.72 ± 0.01 µM. The IC50 in assay [1] was 23 µM. Moreover, the “substrate status with GSSG-pretreated” value in assay [5] is given as “converted from inhibitors to substrates”.
For `Oc1c(Cl)cc(-c2ccccc2Cl)cc1Cl` [4-OH PCB 34], the Kd came to 0.37 ± 0.01 µM in assay [2] (setting [7]), 0.23 ± 0.01 µM in assay [2] (setting [8]), 0.49 µM in assay [3] (setting [9]) and 0.54 ± 0.01 µM in assay [3] (setting [10]). The IC50 in assay [1] was 0.34 µM. Further, the “inhibitor status with rSULT1A1” value in assay [1] is given as “inhibitors of the enzyme”. For the same molecule, the “substrate status with GSSG-pretreated” value in assay [5] is on record as “non-substrates for GSSG-pretreated enzyme”.
On to `Oc1ccc(-c2ccc(Cl)c(Cl)c2)c(Cl)c1` [4’-OH PCB 33], for which the Kd in assay [2] (setting [7]) stood at 2 ± 0.1 µM; in assay [2] (setting [8]), 2.5 ± 0.4 µM; in assay [3] (setting [9]) it was 2 ± 0.01 µM; in assay [3] (setting [10]), 2.4 ± 0.04 µM. In addition, in assay [1], the IC50 was 26 µM. Also, the “inhibitor status with rSULT1A1” value in assay [1] was “relatively weak inhibitors”. The “substrate status with GSSG-pretreated” value in assay [5] was “converted from inhibitors to substrates; also recorded: substrates for oxidized rSULT1A1”.

These data come from publication PMC3032042 (Chemico-biological interactions, 2010).
